# An excerpt weighted towards active compounds, which were near 0.63% of everything screened.
# IDE cell inh = inhibitors of human insulin-degrading enzyme in cells | P14735 | hit rate 0.41% among 320,000 | HEK cells, FAbetaB cleavage, fluorescence polarization | inhibition, % at 5.59 µM;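 active = percent inhibition above the average of all tested compounds plus 3 SD, set per screening campaign, cut at about 16% in these data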;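 also: IDE supplied by intact live HEK cells; FP after avidin binding of uncleaved biotin substrate so inhibition keeps polarization high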
# zfTRPN1 agonist = zebrafish TRPN1 (NompC) channel agonism; activation, % at 3 µM; HEK293 zebrafish TRPN1-YFP, Fluo-8 calcium fluorescence; 100% = response to 87 µM carbachol; hit rate 0.18% among 220,000;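 active = activation above its plate's cutoff, the mean activation of test wells on that plate plus 3 SD, cut at about 19% in these data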
#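 Control set: carbachol 87 µM as high control, DMSO as low control; system: HEK293 stable line with zebrafish TRPN1-YFP; read-out: % activation versus carbachol response; detection: intracellular calcium fluorescence with Fluo-8; doses: single test compound dose, 3 µM nominal, 0.3% DMSO; schedule: dye 1 h 37 °C plus 30 min RT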
# TRPML3 ag = human mucolipin-3 channel agonism | Q8TDD5 | HEK293 TRPML3-YFP, Fluo-8 calcium fluorescence; 100% = the carbachol control signal | activation, % at 3 µM | hit rate 0.29% among 220,000 | AID 1448;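 active = activation above its plate's cutoff, the mean activation of the plate's test wells plus 3 SD, cut at about 12% in these data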
#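 Test system: HEK293 cells stably carrying human TRPML3-YFP; Doses: single dose, 3 µM final nominal compound, 0.3% DMSO final; Schedule: dye loading 1 h 37 °C then 30 min ambient, 125 s read; Technique: Fluo-8 calcium fluorescence; Benchmarks: high control carbachol 87 µM, low control DMSO.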
# IDE cell activ = activators of human insulin-degrading enzyme in cells; HEK cells, FAbeta-B cleavage, fluorescence polarization; 0% vehicle, 100% cell-free pure enzyme wells; activation, % at 5.96 µM; hit rate 0.073% among 340,000; AID 493087;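 active = activation above the mean of all tested compounds plus 3 SD, set per screening campaign, cut at about 17% in these data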
# Hits are given with their value; - = inactive; . = not tested or not shown; + = active, no number.
SMILES,IDE cell inh,zfTRPN1 agonist,TRPML3 ag,IDE cell activ
COc1ccc(/C=C(\C#N)C(=O)NCC(c2ccc(F)cc2)N2CCOCC2)cc1 (configuration not stated),-,-,-,-
COc1ccccc1N(CC(=O)NC(C)(C)C)S(=O)(=O)c1cccs1,-,42,-,-
CC1(C)CCc2cc(-c3ccnc(=S)[nH]3)ccc2O1,26,-,-,-
CC(=O)NC(Cc1cccc(C)c1)C(=O)NC1CCN(C(=O)NCc2ccccc2)CC1 (configuration not stated),.,.,.,-
Fc1ccc(C2=CC(c3ccc(Br)o3)n3ncnc3N2)cc1 (configuration not stated),92,-,-,-
COc1cc(CNc2ncnc3c2[nH]c2ccc(C)cc23)cc(OC)c1,55,-,-,-
C[C@@H]1NC(=O)N[C@@H]1CCCCCC(=O)O,-,.,.,51
CCc1ccc(-c2nc(CS(=O)CC(=O)O)c(C)o2)cc1 (configuration not stated),-,-,-,18
Cn1ccnc1C(O)c1ccccc1 (configuration not stated),-,-,-,-
COc1ccc(OC)c(-c2c3cc(O)c(=O)cc-3oc3cc(O)c(O)cc23)c1,39,-,-,-
COc1cccc(C2=CC(c3ccc(N(C)C)cc3)n3ncnc3N2)c1 (configuration not stated),18,-,-,.
COc1ccccc1/C=C1\SC(=S)N(Nc2nc(C)cc(C)n2)C1=O,-,-,-,-
CCCCn1c(=O)[nH]c2nc3cc(N)ccc3nc2c1=O,-,42,30,-
Cc1ccc(S(=O)(=O)N(Cc2ccccc2)Cc2ccco2)cc1,-,-,45,-
CC(C)C(=O)Nc1ccc(Oc2ccc3c(c2)C(=O)NC3=O)cc1,-,.,.,-
C#CCOCCOCCOCCNc1nc(N2CCN(C(=O)CCCCCCCCCCNC(=O)Cn3cc(C[C@@H](C)O)nn3)CC2)nc(N2CCN(C(=O)CCCCCCCCCCNC(=O)[C@@H]([C@H](C)CC)n3cc(CCCCCN)nn3)CC2)n1,-,.,.,26
Cn1c(=O)c(NCCO)c2c3c(cccc31)C(=O)c1ccccc1-2,-,454,282,54
COc1ccc2o/c(=N\O)c(C(=O)Nc3ccccc3OC)cc2c1,28,-,-,-
O=C(c1ccc(Cl)cc1)N1CCN(C(=O)C2CCCCC2)CC1,-,.,.,-
CC(/C=C1\SC(=S)N(NC(=O)c2cccc(O)c2)C1=O)=C\c1ccccc1,-,-,-,-
OCCCc1nc2n(n1)C(c1cccs1)C=C(c1ccc(Br)cc1)N2 (configuration not stated),135,-,-,.
CC(=O)c1ccc(NC(=O)c2cccs2)cc1,-,-,-,-
CCCCN(C)C1=CC2=CC(=C(C#N)C#N)CCC2CC1 (configuration not stated),-,239,225,46
CN(C)S(=O)(=O)N1CCN(c2ccnc3cc(Cl)ccc23)CC1,-,.,.,-
CCOC(=O)c1ccc(NC(=O)Nc2ccc(F)cc2)cc1,-,21,-,-
SMILES,IDE cell inh,zfTRPN1 agonist,TRPML3 ag,IDE cell activ
CCCCNC(=O)c1ccc2c(OCC)n(CCCC)nc2c1,-,-,-,-
COC(=O)[C@@]1(Cc2ccc(OC)cc2)[C@@H]2C(=CC(=O)[C@H]2CC(=O)C(=O)N(C)C)CN1C(=O)c1ccccc1,-,-,-,.
NNc1nc(C(F)(F)F)nc2ccccc12,-,-,-,-
CC(C)NS(=O)(=O)c1ccc(NC(=O)C(C)Oc2ccc(C(=O)c3ccccc3)cc2)cc1 (configuration not stated),-,50,21,-
O=C1CCN(S(=O)(=O)c2cc(C(F)(F)F)ccc2Cl)CC1,-,.,.,-
O=C1/C(=C\c2ccc(O)cc2)SC(=S)N1c1cccnc1,88,-,-,-
C#CCOCCOCCOCCNc1nc(N2CCN(C(=O)CCCCCCCCCCNC(=O)Cn3cc(CCCCCN)nn3)CC2)nc(N2CCN(C(=O)CCCCCCCCCCNC(=O)Cn3cc(C[C@@H](C)O)nn3)CC2)n1,-,.,.,22
CCOc1ccc(OCC)c(NC(=O)Nc2ccc3c(c2)N(C)C(=O)CS3)c1,-,-,-,-
N#Cc1ccc(COC(=O)CN2C(=O)NC3(CCCC3)C2=O)cc1,.,.,.,-
Cc1cc(C)n2nc(C(=O)Nc3ccc(S(=O)(=O)N(C)C)cc3)nc2n1,-,-,-,-
COc1ccc(/C=N/Nc2ncnc3c2[nH]c2ccc(C)cc23)c(OC)c1OC,39,-,-,.
CCC(C)[C@H](NC(=O)OC(C)(C)C)C(=O)NCC1CCC(C(=O)N[C@@H](Cc2ccccc2)C(=O)O)CC1 (some centres not stated),-,.,.,-
COc1ccc2ccccc2c1C(O)c1nccn1C (configuration not stated),-,-,-,21
CCCCOc1ccc(C(=O)OCC(=O)Nc2cc(C)on2)cc1,-,94,88,-
Cc1nn(-c2ccccc2)c2nc(C(F)F)cc(C(F)F)c12,-,.,.,-
Cc1onc(-c2ccccc2Cl)c1C(=O)Nc1ncn[nH]1,-,-,-,-
CCN(CC(=O)Nc1c(F)cccc1F)C(=O)c1ccc(S(=O)(=O)NCc2ccco2)cc1,-,.,.,-
COc1ccc(C(=O)NC(=S)NNC(=O)[C@H]2C[C@@H]2c2ccccc2)cc1OC,-,-,-,-
Cc1ccc(S(=O)(=O)Nc2ccccc2N2CCCCC2)cc1,-,.,.,-
CN(C)c1ccc(S(=O)(=O)N2CCCCC2)cc1NC(=O)CN1C(=O)NC2(CCCC2)C1=O,-,.,.,-
COc1ccc(/C=C2\CCc3c2nc2ccccc2c3C(=O)O)cc1OC,-,-,-,-
C=C1C(=O)C=C2CN(C(=O)c3ccccc3)[C@@](Cc3ccc(F)cc3)(C(=O)OC)[C@@H]12,-,37,-,-
CC(=O)c1cccc(NC(=O)C(C)OC(=O)CCCN=C2NS(=O)(=O)c3ccccc32)c1 (configuration not stated),-,.,.,-
O=Cc1c(NC2CCCCC2)c2ccccc2[nH]c1=O,-,.,.,-
O=C(Nc1ccc(Cl)cc1)Nc1csc([N+](=O)[O-])c1,-,22,15,.
SMILES,IDE cell inh,zfTRPN1 agonist,TRPML3 ag,IDE cell activ
O=C(C1CCCN(S(=O)(=O)c2ccccc2[N+](=O)[O-])C1)N1CCN(c2ccccc2)CC1 (configuration not stated),18,-,-,-
Cc1ccccc1OCC(=O)NCCCNC(=O)c1ccncc1,-,.,.,-
COc1ccc(/C=C2\CCCc3c2nc2ccccc2c3C(=O)O)cc1OC,-,40,19,.
C#CCOCCOCCOCCNc1nc(N2CCN(C(=O)CCCCCCCCCCNC(=O)[C@@H](CCSC)n3cc(CCO)nn3)CC2)nc(N2CCN(C(=O)CCCCCCCCCCNC(=O)[C@H](CO)n3cc(CCCCCN)nn3)CC2)n1,-,.,.,29
N#CC(C#N)=C1C=C2C=C(N3CCCCC3)CCC2CC1 (configuration not stated),-,+,380,.
CS(=O)(=O)NCCNc1ncc(C(F)(F)F)cc1Cl,-,-,-,-
NC(=S)NNC(=O)C12CC3CC(CC(C3)C1)C2,-,29,-,-
Cc1ccc(S(=O)(=O)c2ccccc2)cc1S,26,-,-,.
COc1ccccc1N(C)S(=O)(=O)c1ccc(C(=O)OCC(=O)N2CCC2)cc1,-,-,-,-
Cc1cc(C)cc(Oc2cc(NC(=O)c3cn(C)nc3C)cc([N+](=O)[O-])c2)c1,-,-,-,-
CCOc1ccccc1NC(=O)C(c1ccccc1)N1CCN(CC(=O)N2CCCC2)CC1 (configuration not stated),-,.,.,-
O=C(/C=C/c1ccc(Cl)cc1)Nc1ccc(N2CCCCC2)cc1,-,-,-,40
CC(c1ccccc1C(O)(c1ccccc1)c1ccccc1)N(C)C (configuration not stated),-,22,15,-

# Screening data: PubChem BioAssay, The Scripps Research Institute Molecular Screening Center
